In series [1] the target is STE20/SPS1-related proline-alanine-rich protein kinase (Rattus norvegicus, UniProt O88506). Description: Inhibition of TAMRA-labelled WNK4 binding to recombinant rat C-terminal GST-fused SPAK (452 to 553 residues) expressed in Escherichia coli BL21 measured for 15 secs by FCS assay. Summed up: (§1)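 GST-fused rat SPAK CCT (residues 452–553) expressed in E. coli BL21 with IPTG induction for 16 h at 28°C, then glutathione-affinity purified. TAMRA-labelled WNK4 RFQV peptide (2.7 nM final) incubated with 0.5 µM GST–SPAK-CCT in PBS with 0.05% Tween 20 and 1% DMSO for 30 min at 25°C. An AFQV-mutant peptide served as negative control. Binding read by FCS with 15 s acquisition, five measurements per sample, and IC50 calculated from the data.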

Series [2] deals with STE20/SPS1-related proline-alanine-rich protein kinase (Rattus norvegicus) (UniProt O88506). Description: Inhibition of TAMRA-labelled WNK4 binding to recombinant rat C-terminal GST-fused SPAK (452 to 553 residues) expressed in Escherichia coli BL21 at > 10^-5 M measured for 15 secs by FCS assay. In a few lines: as §1
In series [3] the test system is HEK-293T. Description: Cytotoxicity against HEK293T cells after 40 hrs by CCK8 assay. The series is classed as cell-based. The conditions noted are these: Homo sapiens. A general note: Formazan colour is commonly taken as a measure of viable cells.
For series [4], the system named is HEK-293T. Description: Cytotoxicity against HEK293T cells at 100 uM after 40 hrs by CCK8 assay. Type of series: cell-based. Conditions: human.
Series [5] relates to Mus musculus. As to the kind of experiment: In-vivo inhibition of WNK signaling pathway in C57BL/6 mouse assessed as reduction in NKCC1 phosphorylation at 5 to 20 mg/kg, ip after 90 mins by immunoblotting analysis. The series is classed as functional, organism-based. Summed up:
(§2)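 Male-unspecified C57BL/6 mice, 10 weeks old, given a single ip injection of 5, 10 or 20 mg/kg in 100 µL DMSO, with DMSO-alone controls. Kidneys taken 90 min later and homogenized in ice-cold 1% Triton X-100 buffer. Nuclear fraction removed, lysate denatured at 60°C for 20 min, and protein measured by Bradford. Total and phospho forms of SPAK, NCC (pSer71), NKCC1 (pThr206) and NKCC2 detected by quantitative immunoblotting.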

The subject of series [6] is Mus musculus. As to the kind of experiment: In-vivo inhibition of WNK signaling pathway in C57BL/6 mouse assessed as reduction in NKCC2 phosphorylation at 5 to 20 mg/kg, ip after 90 mins by immunoblotting analysis. Type of series: functional, organism-based. In a few lines:
as §2
Background: Immunoblotting shows a protein as a band on a membrane.

Series [7] has as its system Mus musculus. As to the kind of experiment: In-vivo inhibition of WNK signaling pathway in ip dosed C57BL/6 mouse assessed as reduction in phosphorylated NCC level after 90 mins by immunoblotting analysis. The series is classed as functional, organism-based. Summed up:
as §2

Molecules are shown by their SMILES. Activity calls are given as the source filed them. The calls are words filed in the database; no cut-off is given here.

IC50, inhibition and Activity data for 20 molecules are collected here from ChEMBL document CHEMBL4052652, “Development of WNK signaling inhibitors as a new class of antihypertensive drugs” (Bioorg Med Chem, 2017).

As for `CCOc1ccc2nc3cc(NCc4cccs4)ccc3c(N)c2c1`, the IC50 in series [1] stood at 53.5 µM.

Consider `CCOc1ccc2nc3cc(NC(=O)c4ccc(C(=O)OC)cc4)ccc3c(N)c2c1`, for which the inhibition entry in series [2] was “inactive”.

As for `CCOc1ccc2nc3cc(NCc4ccc(OC)cc4OC)ccc3c(N)c2c1`, the IC50 in series [1] stood at 21.1 µM.

For `CCOc1ccc2nc3cc(NC(=O)c4ccco4)ccc3c(N)c2c1`, the IC50 in series [1] amounted to 8.2 µM.

Regarding `CCOc1ccc2nc3cc(NCc4ccccc4)ccc3c(N)c2c1`, in series [1], the half-inhibitory concentration (IC50) amounted to 35.6 µM.

Regarding `CCOc1ccc2nc3cc(NC(=O)c4ccccc4)ccc3c(N)c2c1`, the half-maximal inhibitory concentration (IC50) in series [1] is 28.2 µM.

`CCOc1ccc2nc3cc(NC(=O)c4cccc([N+](=O)[O-])c4)ccc3c(N)c2c1`: the IC50 in series [1] came to 3.9 µM.

For `CCOc1ccc2nc3cc(NC(C)=O)ccc3c(N)c2c1`, the inhibition result in series [2] was “inactive”.

As to `CCOc1ccc2nc3cc(NC(=O)c4ccc5ccccc5c4)ccc3c(N)c2c1`, in series [1], the IC50 is 7.6 µM.

As to `CCOc1ccc2nc3cc(NC(=O)c4ccc(C#N)cc4)ccc3cc2c1`, the inhibition result in series [2] is “inactive”.

Regarding `CCOc1ccc2nc3cc(NC(=O)c4cccc(C#N)c4)ccc3c(N)c2c1`, the IC50 in series [1] was determined as 2.6 µM.

Turning to `CCOc1ccc2nc3cc(NCc4ccco4)ccc3c(N)c2c1`, the IC50 was determined as 15.4 µM in series [1] and 4.2 µM in series [3].

Turning to `COc1ccc2nc3cc(NC(=O)Nc4ccc(C#N)cc4)ccc3c(N)c2c1`, the Activity result in series [4] is “Non-Toxic”. The inhibition result in series [5] and in series [6] was “Active” each time. The half-maximal inhibitory concentration (IC50) in series [1] was found to be 4.8 µM. Also, the inhibition result in series [7] was “Dose-dependent effect”.

Regarding `CCOc1ccc2nc3cc(NC(=O)c4ccc(Cl)cc4)ccc3c(N)c2c1`, the IC50 in series [1] is 49 µM.

For the molecule `CCOc1ccc2nc3cc(NC(=O)c4ccc(C#N)cc4)ccc3c(N)c2c1`, the inhibition entry in series [5] and in series [6] was “Active” throughout. Also, the IC50 in series [1] was 6.9 µM; in series [3], 25 µM. Besides, the inhibition entry in series [7] is “Dose-dependent effect”.

Take `CCOc1ccc2nc3cc(NC(=O)c4ccc([N+](=O)[O-])cc4)ccc3c(N)c2c1`: the IC50 in series [1] is 20.9 µM.

For the molecule `CCOc1ccc2nc3cc(NC(=O)c4ccc(C#N)cc4)ccc3c(Oc3ccccc3)c2c1`, the inhibition entry in series [2] was “inactive”.

On to `CCOc1ccc2nc3cc(NC(=O)c4cc(C(F)(F)F)cc(C(F)(F)F)c4)ccc3c(N)c2c1`, for which the IC50 in series [1] is > 100 µM.

For the molecule `CCOc1ccc2nc3cc(NC(=O)c4ccc(F)cc4)ccc3c(N)c2c1`, in series [1], the concentration for half-maximal inhibition (IC50) was 36.9 µM.

For the molecule `N#Cc1ccc(NC(=O)Nc2ccc3c(N)c4cc(O)ccc4nc3c2)cc1`, the half-maximal inhibitory concentration (IC50) in series [1] was found to be 2.6 µM.

In general, IC50 refers to the midpoint of a concentration-inhibition curve.
